Data: ChEMBL document CHEMBL4219146, “Synthesis and Pharmacological Evaluation of Heterocyclic Carboxamides: Positive Allosteric Modulators of the M1 Muscarinic Acetylcholine Receptor with Weak Agonist Activity and Diverse Modulatory Profiles” (J Med Chem, 2018)
Active and inactive are the calls of the source. The rule behind the calls is not given here.

Tests used:
[1] = molecular target: T1, Muscarinic acetylcholine receptor M1 (Homo sapiens) (UniProt P11229); experiment: Intrinsic activity at human muscarinic acetylcholine receptor M1 expressed in flpIn-CHO cells assessed as induction of IP1 accumulation at 10 uM after 1 hr by HTRF assay relative to control; type: functional, cell-based
T1 sequence (whole entry): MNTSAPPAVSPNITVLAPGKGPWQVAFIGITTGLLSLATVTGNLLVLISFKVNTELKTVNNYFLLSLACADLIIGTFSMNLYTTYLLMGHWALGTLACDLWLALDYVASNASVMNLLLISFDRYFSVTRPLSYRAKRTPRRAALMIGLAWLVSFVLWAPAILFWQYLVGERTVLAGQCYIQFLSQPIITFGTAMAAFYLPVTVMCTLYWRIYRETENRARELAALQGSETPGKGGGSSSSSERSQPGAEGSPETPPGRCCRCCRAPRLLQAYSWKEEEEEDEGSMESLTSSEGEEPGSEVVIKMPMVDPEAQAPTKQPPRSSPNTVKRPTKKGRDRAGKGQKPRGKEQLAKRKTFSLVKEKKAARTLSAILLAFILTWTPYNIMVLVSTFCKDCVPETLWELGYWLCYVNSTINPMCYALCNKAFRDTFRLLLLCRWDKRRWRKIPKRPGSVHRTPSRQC
Procedure, shortened: (§1)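 FlpIn CHO-hM1 cells, 25,000/well, seeded overnight, then preincubated 1 h at 37 °C in HEPES stimulation buffer with 50 mM LiCl, pH 7.4. ACh concentration-response curves run ± 10 µM modulator for 1 h at 37 °C. IP1 read by HTRF (665/620 nm) from lysates, interpolated from a standard curve and normalized to the ACh maximum. ∆pEC50 and ∆baseline taken versus ACh alone. ≥3 experiments, in duplicate.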

[2] = molecular target: T1, Muscarinic acetylcholine receptor M1 (Homo sapiens); experiment: Positive allosteric modulation of human muscarinic acetylcholine receptor M1 expressed in flpIn-CHO cells assessed as potentiation of acetylcholine-mediated IP1 accumulation at 10 uM measured after 1 hr by based HTRF assay relative to control; type: functional, cell-based; procedure, shortened: as §1
[3] = molecular target: T1, Muscarinic acetylcholine receptor M1 (Homo sapiens); experiment: Displacement of [3H]-NMS from human muscarinic acetylcholine receptor M1 expressed in flpIn-CHO cell membranes after 5 hrs in presence of acetylcholine at EC20 by liquid scintillation counting
Procedure, shortened: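 Whole-cell binding in FlpIn CHO-hM1 cells, 50,000/well, plated overnight and PBS-washed. Modulator titrated with a fixed EC20 ACh plus 0.2 nM [3H]NMS for 5 h at room temperature in HEPES/NaCl/MgCl2 buffer, pH 7.4. 100 µM atropine defined nonspecific binding. Cells washed with ice-cold saline and counted by scintillation. Data fitted to the allosteric ternary complex model.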

[4] = molecular target: T1, Muscarinic acetylcholine receptor M1 (Homo sapiens); experiment: Displacement of [3H]-NMS from human muscarinic acetylcholine receptor M1 […] after 5 hrs by liquid scintillation counting
[5] = molecular target: T1, Muscarinic acetylcholine receptor M1 (Homo sapiens); experiment: Allosteric agonist at human muscarinic acetylcholine receptor M1 expressed in CHO-NFAT cells assessed as induction of calcium mobilization after 4 mins by Fluo-4AM-based FLIPR assay; type: functional, cell-based
[6] = molecular target: T2, Muscarinic acetylcholine receptor M1 (Homo sapiens, UniProt P11229); experiment: Positive allosteric modulation of human muscarinic acetylcholine receptor M1 expressed in CHO cells assessed as potentiation of acetylcholine-induced calcium mobilization preincubated for 2.5 mins followed by acetylcholine addition measured after 1 min by Fluo-4AM-based FLIPR assay; type: functional, cell-based
T2 sequence (P11229 whole entry): T1 sequence (whole entry)

[7] = molecular target: T2, Muscarinic acetylcholine receptor M1; experiment: Allosteric agonist at human muscarinic acetylcholine receptor M1 expressed in CHO cells assessed as induction of calcium mobilization after 2.5 mins by Fluo-4AM-based FLIPR assay; type: functional, cell-based

SMILES	Intrinsic activity [1]	Activity [2]	further results
Cn1cc(-c2ccc(Cn3nc(C(=O)N[C@H]4CCCC[C@@H]4O)c4ccccc43)cc2)cn1	Active	Active	
Cn1cc(-c2ccc(Cn3ccc(C(=O)N[C@H]4CCCC[C@@H]4O)c3)cc2)cn1	3.31		log(IA) [1]: 0.52; fold change (FC) [2]: 7; pKb [3]: 4.19
Cn1cc(-c2ccc(Cn3cc(C(=O)NC4CCOCC4)c4ncccc43)cc2)cn1	Active		
O=C(O)c1ccc(Cn2cc(C(=O)N[C@H]3CCCC[C@@H]3O)c3ncccc32)cc1	2.88		log(IA) [1]: 0.46; pKb [3]: 4.63
Cn1cc(-c2ccc(Cn3cc(C(=O)N[C@H]4CCC[C@@H]4O)c4ncccc43)cc2)cn1	Active		
Cn1cc(-c2ccc(Cn3cc(C(=O)NC4CCNCC4)c4ncccc43)cc2)cn1	Active		
Cn1cc(-c2ccc(Cn3cc(C(=O)N4CCN(C(=O)OC(C)(C)C)CC4)c4ncccc43)cc2)cn1		inactive	
Cc1cnc(C(=O)N[C@@H]2CCOC[C@H]2O)cc1Cc1ccc(-c2cscn2)cc1			pKb [4]: 6.2
Cn1cc(-c2ccc(Cn3cc(C(=O)Nc4ccccc4)c4ncccc43)cc2)cn1	73%		
Cn1cc(-c2ccc(Cn3cc(C(=O)N[C@H]4CCCC[C@@H]4N)c4ncccc43)cc2)cn1		Active	
Cn1cc(-c2ccc(Cn3cc(C(=O)N[C@H]4CCCC[C@@H]4O)c4c(Cl)cccc43)cc2)cn1	Active	Active	
Cn1cc(-c2ccc(Cn3cc(C(=O)NC4CCCCC4)c4ncccc43)cc2)cn1	Active		
Cn1cc(-c2ccc(Cn3cc(C(=O)N[C@H]4CCOC[C@@H]4O)c4ncccc43)cc2)cn1	Active		
COc1ccc(Cn2cc(C(=O)O)c(=O)c3ccccc32)cc1			pKb [4]: 5.48; Intrinsic activity [5]: 2.09; log(IA) [5]: 0.32
CN(C(=O)c1cn(Cc2ccc(-c3cnn(C)c3)cc2)c2cccnc12)C1CCCCC1	0.57		log(IA) [1]: -0.24; pKb [3]: 4.91
Cn1cc(-c2ccc(Cn3cc(C(=O)N4CCCC4)c4ncccc43)cc2)cn1	inactive	Active	

SMILES	Intrinsic activity [1]	Activity [2]	further results
CCNC(=O)c1cn(Cc2ccc(-c3cnn(C)c3)cc2)c2cccnc12	3.63		log(IA) [1]: 0.56; pKb [3]: 4.61
Cn1cc(-c2ccc(Cn3cc(C(=O)N[C@H]4CCCO[C@@H]4O)c4ncccc43)cc2)cn1	Active		
Cn1cc(-c2ccc(Cn3cc(C(=O)N4CCNCC4)c4ncccc43)cc2)cn1	Active		
Cn1cc(-c2ccc(Cn3cc(C(=O)N[C@H]4CCCC[C@@H]4O)c4ccccc43)cc2)cn1	Active	Active	
Cn1cc(-c2ccc(Cn3cc(C(N)=O)c4ncccc43)cc2)cn1		Active	
Cn1cc(-c2ccc(Cn3cc(C(=O)N[C@H]4CCCC[C@@H]4O)c4c(F)cccc43)cc2)cn1	Active	Active	
Cn1cc(-c2ccc(Cn3cc(C(=O)N[C@@H]4CCCC[C@H]4O)c4c(F)cc(F)cc43)cn2)cn1			EC50 [6]: 210 nM; EC50 [7]: 4800 nM
CN(C)C(=O)c1cn(Cc2ccc(-c3cnn(C)c3)cc2)c2cccnc12	inactive	Active	
Cn1cc(-c2ccc(Cn3cc(C(=O)NC4CCC(=O)CC4)c4ncccc43)cc2)cn1	Active		
Cn1cc(-c2ccc(Cn3cc(C(=O)N[C@H]4CCCC[C@@H]4O)c4ncccc43)cc2)cn1	22.9	Active	pKb [4]: 5.92; log(IA) [1]: 1.36
Cn1cc(-c2ccc(Cn3cc(C(=O)Nc4ccccc4O)c4ncccc43)cc2)cn1	14%	inactive	
CNC(=O)c1cn(Cc2ccc(-c3cnn(C)c3)cc2)c2cccnc12		Active	
Cn1cc(-c2ccc(Cn3cc(C(=O)N4CCCCC4)c4ncccc43)cc2)cn1	inactive	inactive	
CCN(CC)C(=O)c1cn(Cc2ccc(-c3cnn(C)c3)cc2)c2cccnc12	0		pKb [3]: 4.43
Cn1cc(-c2ccc(Cn3cc(C(=O)N[C@H]4CC[C@H](O)CC4)c4ncccc43)cc2)cn1	Active		
